Measured values: ChEMBL document CHEMBL5029188

How the values were obtained:
[1] = Inhibition of SARS CoV-2 3C like protease using FAM-SAVLQ/SG-QLX520 as substrate pretreated for 1 hr followed by substrate addition and measured after 1 hr by FRET assay; parameters: species or system Severe acute respiratory syndrome coronavirus 2
Method in brief: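 SARS-CoV-2 3CLpro was expressed from pET-28a(+). It was preincubated with serial compound dilutions at 37°C for 1 h in 20 mM HEPES pH 8, 200 mM NaCl, 0.4 mM EDTA, 60% glycerol and 6 mM DTT. IC50 came from a variable-slope fit, averaging at least two determinations.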

[2] = Inhibition of MERS CoV 3C like protease using FAM-SAVLQ/SG-QLX520 as substrate pretreated for 30 mins followed by substrate addition and measured after 1 hr by FRET assay; parameters: species or system Middle East respiratory syndrome-related coronavirus
[3] = Inhibition of SARS CoV-2 3C like protease expressed in HEK293T cells transfected with pGlo-VRLQS incubated for 6 hrs by firefly/renilla luciferase reporter assay; type: cell-based; settings: Severe acute respiratory syndrome coronavirus 2, HEK-293T
Method in brief: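 HEK293T cells, one day old, were co-transfected with pR-SARS-CoV-2 3CLpro (3CLpro gene in a PRRSV replicon, between ORF1b and 2a) and pGlo-VRLQS (caged firefly luciferase with a VRLQS cleavage site, plus Renilla control). C145A-mutant and mock transfections served as negative controls. Next morning, serial compound dilutions were added for 6 h at 37 C. Read-out was the firefly/Renilla ratio, and EC50 came from a variable-slope fit.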

HEK-293T = assay: Cytotoxicity against HEK293T cells assessed as reduction in cell viability measured after 72 hrs by CytoTox 96 nonradioactive cytotoxicity assay; type: cell-based; settings: human
Method in brief: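 HEK293T cells were exposed to compound at 1 to 100 μM for 72 h. Cytotoxicity was read with a CytoTox 96 nonradioactive kit, and CC50 was fitted with a variable-slope curve.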

SARS-CoV-2 = assay: Antiviral activity against SARS CoV-2 infected in African green monkey Vero cells assessed as inhibition of viral replication incubated for 48 to 72 hrs by plaque reduction assay; type: functional, organism-based; settings: Severe acute respiratory syndrome coronavirus 2, Vero

| SMILES | IC50 [1] [nM] | IC50 [2] [nM] | EC50 [3] [nM] | CC50 (HEK-293T) [nM] | EC50 (SARS-CoV-2) [nM] |
| --- | --- | --- | --- | --- | --- |
| CC(C)C[C@H](NC(=O)O[C@H]1CC[C@H](C(C)C)CC1)C(=O)N[C@@H](C[C@@H]1CCNC1=O)C(O)S(=O)(=O)O (some centres not stated) | 240 | – | – | – | – |
| CCCC(OC(=O)N[C@@H](CC(C)C)C(=O)N[C@@H](C[C@@H]1CCNC1=O)C(O)S(=O)(=O)O)c1ccccc1 (some centres not stated) | 210 | 130 | 3720 | > 100000 | – |
| CC(C)C[C@H](NC(=O)OC1CCC(C)(C)CC1)C(=O)N[C@@H](C[C@@H]1CCNC1=O)C(O)S(=O)(=O)O (some centres not stated) | 240 | 120 | 1670 | > 100000 | – |
| [2H]C([2H])(OC(=O)N[C@@H](CC(C)C)C(=O)N[C@@H](C[C@@H]1CCNC1=O)C(O)S(=O)(=O)[O-])c1c(F)c(F)c(F)c(F)c1F.[Na+] (some centres not stated) | 600 | – | – | – | – |
| CC(C)C[C@H](NC(=O)O[C@H]1CC[C@H](C(C)C)CC1)C(=O)N[C@H](C=O)C[C@@H]1CCNC1=O | 240 | – | – | – | – |
| CC(C)C[C@H](NC(=O)OC(Cc1ccccc1)C1CCC(F)(F)CC1)C(=O)N[C@H](C=O)C[C@@H]1CCNC1=O (some centres not stated) | 310 | 100 | 2950 | > 100000 | – |
| CCCCC(OC(=O)N[C@@H](CC(C)C)C(=O)N[C@H](C=O)C[C@@H]1CCNC1=O)C1CCC(F)(F)CC1 (some centres not stated) | 190 | – | – | – | – |
| [2H]C([2H])(OC(=O)N[C@@H](CC(C)C)C(=O)N[C@H](C=O)C[C@@H]1CCNC1=O)[C@H]1CC[C@H](CCC)CC1 | 330 | – | – | – | – |
| CC(C)C[C@H](NC(=O)OC(c1ccccc1)C1CCC(F)(F)CC1)C(=O)N[C@H](C=O)C[C@@H]1CCNC1=O (some centres not stated) | 130 | 40 | 1030 | > 100000 | – |
| [2H]C([2H])(OC(=O)N[C@@H](CC(C)C)C(=O)N[C@H](C=O)C[C@@H]1CCNC1=O)c1c(F)c(F)c(F)c(F)c1F | 470 | – | – | – | – |
| CC(C)C[C@H](NC(=O)OCc1cccc(F)c1)C(=O)N[C@H](C=O)C[C@@H]1CCNC1=O | 350 | 70 | 5280 | > 100000 | – |
| CC(C)C[C@H](NC(=O)OCc1ccc(F)cc1)C(=O)N[C@H](C=O)C[C@@H]1CCNC1=O | 390 | – | – | – | – |
| CC(C)C[C@H](NC(=O)OCC1CCC(F)(F)CC1)C(=O)N[C@H](C=O)C[C@@H]1CCNC1=O | – | 80 | – | – | – |
| CC(C)C[C@H](NC(=O)OC(C)C1CCC(F)(F)CC1)C(=O)N[C@@H](C[C@@H]1CCNC1=O)C(O)S(=O)(=O)O (some centres not stated) | 260 | – | – | – | – |
| [2H]C([2H])(OC(=O)N[C@@H](CC(C)C)C(=O)N[C@@H](C[C@@H]1CCNC1=O)C(O)S(=O)(=O)[O-])c1ccc(F)cc1.[Na+] (some centres not stated) | 320 | – | – | – | – |
| CC(C)C[C@H](NC(=O)OC[C@H]1CC[C@H](C(F)(F)F)CC1)C(=O)N[C@H](C=O)C[C@@H]1CCNC1=O | 250 | – | – | – | – |
| CC(C)C[C@H](NC(=O)OC(Cc1ccccc1)c1ccccc1)C(=O)N[C@@H](C[C@@H]1CCNC1=O)C(O)S(=O)(=O)O (some centres not stated) | 310 | – | – | – | – |
| CC(C)C[C@H](NC(=O)OCc1cccc(F)c1)C(=O)N[C@@H](C[C@@H]1CCNC1=O)C(O)S(=O)(=O)O (some centres not stated) | 360 | 70 | 3400 | > 100000 | – |
| [2H]C([2H])(OC(=O)N[C@@H](CC(C)C)C(=O)N[C@@H](C[C@@H]1CCNC1=O)C(O)S(=O)(=O)[O-])C1CCC(F)(F)CC1.[Na+] (some centres not stated) | 210 | – | – | – | – |
| CCC[C@H]1CC[C@H](OC(=O)N[C@@H](CC(C)C)C(=O)N[C@H](C=O)C[C@@H]2CCNC2=O)CC1 | 250 | – | – | – | – |
| CCCC[C@H]1CC[C@H](OC(=O)N[C@@H](CC(C)C)C(=O)N[C@H](C=O)C[C@@H]2CCNC2=O)CC1 | 170 | 120 | 4840 | 55000 | – |
| CCC[C@H]1CC[C@H](COC(=O)N[C@@H](CC(C)C)C(=O)N[C@@H](C[C@@H]2CCNC2=O)C(O)S(=O)(=O)O)CC1 (some centres not stated) | 200 | 110 | 4430 | 44000 | – |
| CC(C)C[C@H](NC(=O)OCc1ccccc1)C(=O)N[C@@H](C[C@@H]1CCNC1=O)C(O)S(=O)(=O)O (some centres not stated) | – | – | – | – | 230 |
| CC(C)C[C@H](NC(=O)OC(C)C1CCC(F)(F)CC1)C(=O)N[C@H](C=O)C[C@@H]1CCNC1=O (some centres not stated) | 260 | – | – | – | – |

| SMILES | IC50 [1] [nM] | IC50 [2] [nM] | EC50 [3] [nM] | CC50 (HEK-293T) [nM] | EC50 (SARS-CoV-2) [nM] |
| --- | --- | --- | --- | --- | --- |
| CC(C)C[C@H](NC(=O)OCc1ccc(F)cc1)C(=O)N[C@@H](C[C@@H]1CCNC1=O)C(O)S(=O)(=O)O (some centres not stated) | 400 | – | – | – | – |
| [2H]C([2H])(OC(=O)N[C@@H](CC(C)C)C(=O)N[C@@H](C[C@@H]1CCNC1=O)C(O)S(=O)(=O)[O-])[C@H]1CC[C@H](CCC)CC1.[Na+] (some centres not stated) | 330 | – | – | – | – |
| [2H]C([2H])(OC(=O)N[C@@H](CC(C)C)C(=O)N[C@H](C=O)C[C@@H]1CCNC1=O)c1ccc(F)cc1 | 390 | – | – | – | – |
| CC(C)C[C@H](NC(=O)O[C@H]1CC[C@H](c2ccccc2)CC1)C(=O)N[C@@H](C[C@@H]1CCNC1=O)C(O)S(=O)(=O)O (some centres not stated) | 230 | – | – | – | – |
| CCCCC(OC(=O)N[C@@H](CC(C)C)C(=O)N[C@@H](C[C@@H]1CCNC1=O)C(O)S(=O)(=O)O)C1CCC(F)(F)CC1 (some centres not stated) | 270 | – | – | – | – |
| CC(C)C[C@H](NC(=O)OC[C@H]1CC[C@H](C(F)(F)F)CC1)C(=O)N[C@@H](C[C@@H]1CCNC1=O)C(O)S(=O)(=O)O (some centres not stated) | 190 | – | – | – | – |
| CC(C)C[C@H](NC(=O)OCc1c(F)c(F)c(F)c(F)c1F)C(=O)N[C@@H](C[C@@H]1CCNC1=O)C(O)S(=O)(=O)O (some centres not stated) | – | 80 | 4840 | > 100000 | – |
| CC(C)C[C@H](NC(=O)OCc1ccccc1F)C(=O)N[C@H](C=O)C[C@@H]1CCNC1=O | 340 | – | – | – | – |
| CC(C)C[C@H](NC(=O)OC(C)(C)C1CCC(F)(F)CC1)C(=O)N[C@@H](C[C@@H]1CCNC1=O)C(O)S(=O)(=O)O (some centres not stated) | 1250 | – | – | – | – |
| CC(C)C[C@H](NC(=O)OCC1CCC(F)(F)CC1)C(=O)N[C@@H](C[C@@H]1CCNC1=O)C(O)S(=O)(=O)O (some centres not stated) | – | 100 | – | – | – |
| CC(C)C[C@H](NC(=O)OC(Cc1ccccc1)c1ccccc1)C(=O)N[C@H](C=O)C[C@@H]1CCNC1=O (some centres not stated) | 500 | – | – | – | – |
| CC(C)C[C@H](NC(=O)OC[C@H]1CC[C@@H](C(F)(F)F)CC1)C(=O)N[C@@H](C[C@@H]1CCNC1=O)C(O)S(=O)(=O)O (some centres not stated) | 200 | – | – | – | – |
| CC(C)C[C@H](NC(=O)OC(c1ccccc1)C1CCC(F)(F)CC1)C(=O)N[C@@H](C[C@@H]1CCNC1=O)C(O)S(=O)(=O)O (some centres not stated) | 170 | 50 | 1450 | > 100000 | 700 |
| CC(C)C[C@H](NC(=O)OC(Cc1ccccc1)C1CCC(F)(F)CC1)C(=O)N[C@@H](C[C@@H]1CCNC1=O)C(O)S(=O)(=O)O (some centres not stated) | 290 | 140 | 3500 | > 100000 | – |
| CCCC[C@H]1CC[C@H](OC(=O)N[C@@H](CC(C)C)C(=O)N[C@@H](C[C@@H]2CCNC2=O)C(O)S(=O)(=O)O)CC1 (some centres not stated) | – | 150 | 4230 | 58000 | 850 |
| CCC[C@H]1CC[C@H](OC(=O)N[C@@H](CC(C)C)C(=O)N[C@@H](C[C@@H]2CCNC2=O)C(O)S(=O)(=O)O)CC1 (some centres not stated) | 190 | – | – | – | – |
| CC(C)C[C@H](NC(=O)OCc1ccccc1F)C(=O)N[C@@H](C[C@@H]1CCNC1=O)C(O)S(=O)(=O)O (some centres not stated) | 380 | – | – | – | – |
| CCCC(OC(=O)N[C@@H](CC(C)C)C(=O)N[C@H](C=O)C[C@@H]1CCNC1=O)c1ccccc1 (some centres not stated) | 330 | 80 | 2390 | > 100000 | – |
| CC(C)C[C@H](NC(=O)OCc1c(F)c(F)c(F)c(F)c1F)C(=O)N[C@H](C=O)C[C@@H]1CCNC1=O | – | 50 | 3270 | > 100000 | – |
| CC(C)C[C@H](NC(=O)OC(C)(C)C1CCC(F)(F)CC1)C(=O)N[C@H](C=O)C[C@@H]1CCNC1=O | 1200 | – | – | – | – |
| CC(C)C[C@H](NC(=O)OC[C@H]1CC[C@@H](C(F)(F)F)CC1)C(=O)N[C@H](C=O)C[C@@H]1CCNC1=O | 230 | – | – | – | – |
| CC(C)C[C@H](NC(=O)OC1CCC(C)(C)CC1)C(=O)N[C@H](C=O)C[C@@H]1CCNC1=O | 250 | 120 | 3480 | > 100000 | – |
| CC(C)C[C@H](NC(=O)O[C@H]1CC[C@H](c2ccccc2)CC1)C(=O)N[C@H](C=O)C[C@@H]1CCNC1=O | 220 | – | – | – | – |
